Where two headings read alike, the source gives them in different places.
What was measured:
[1] = tested on: 4T1 (breast cancer) cells; assay: MTT cytotoxicity assay, 4T1; format: cell-based, murine; details: read-out: IC50 4T1, 48 h
[2] = tested on: B16F10 (melanoma) cells; assay: MTT cytotoxicity assay, B16F10; format: cell-based, murine; details: read-out: IC50 B16F10
How it was run: (§1)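 Cells were cultured in DMEM/RPMI-1640/MEM with 10% FBS and 1% penicillin–streptomycin at 37 °C, 5% CO2; Renca medium also had 1 mmol/L sodium pyruvate and 2 mmol/L L-glutamine. Cells at about 50% confluence in 96-well plates were exposed to a concentration series for 48 h (DMSO vehicle). MTT was added for 4 h at 37 °C, formazan dissolved in DMSO, and absorbance read on a plate reader. Results are mean ± SD.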

[3] = tested on: Renca (kidney cancer) cells; assay: MTT cytotoxicity assay, Renca; format: cell-based, murine; details: read-out: IC50 Renca, 48 h
How it was run: as §1

[4] = tested on: HUVEC; assay: MTT cytotoxicity assay, HUVEC; format: cell-based, human; details: read-out: IC50 HUVEC, 48 h
How it was run: as §1

[5] = tested on: L-929; assay: MTT cytotoxicity assay, L-929; format: cell-based, murine; details: read-out: IC50 L-929
How it was run: as §1

[6] = tested on: 4T1 subcutaneous tumor; assay: Anti-tumor effect in vivo, 4T1 subcutaneous tumor model; parameters: species or system BALB/c mouse; details: 4T1-bearing BALB/c mice, after 27 days
How it was run: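 Subcutaneous 4T1 tumours were grown in female BALB/c mice (6–8 weeks, 18–20 g). At about 50 mm3 on day 7, mice were randomised to five groups: PBS, each parent drug alone, the parent drugs combined, or test compound. Dosing was i.v. every two days, with body weight and tumour volume measured regularly. Main organs and blood were collected at study end for safety assessment.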

[7] = tested on: Sam50 and COX II; assay: Western blot of Sam50 and COX II; format: cell-based, murine; details: 4T1, 2 μmol/L, 24 h
How it was run: (§2)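 4T1 cells at about 70% confluence in 6-well plates were treated 24 h with test compound or DMSO vehicle. Protein was extracted in RIPA buffer with PMSF and phosphatase inhibitors, immunoblotted, and detected by enhanced chemiluminescence imaging. Sam50/COX II blots: n = 3.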

[8] = tested on: NLRP3 inflammasome; assay: Western blot of NLRP3; format: cell-based, murine; details: 4T1, 2 μmol/L, 24 h, compared to control group
How it was run: as §2

[9] = MTT, mean ± SD of three experiments
[10] = MTT, 48 h, mean ± SD of three experiments

| SMILES | IC50 [1, 9] [µM] | IC50 [2, 10] [µM] | IC50 [3, 9] [µM] | IC50 [4, 9] [µM] | IC50 [5, 10] [µM] | relative tumor volume versus PBS group [6] | protein concentrations of Sam50 and COX II [7] | IC50 ([1]; Mus musculus) [µM] | IC50 ([2]; Mus musculus, B16-F10, 48 h) [µM] | IC50 ([3]; Mus musculus, Renca) [µM] | IC50 ([4]; Homo sapiens, HUVEC) [µM] | IC50 ([5]; Mus musculus, L929, 48 h) [µM] | NLRP3 inflammasome expression upregulation [8] |
| --- | --- | --- | --- | --- | --- | --- | --- | --- | --- | --- | --- | --- | --- |
| O=C1[O][Pt]2([NH][C@@H]3CCCC[C@H]3[NH]2)[O]C1=O [Oxa, Oxaliplatin] | 13.4 ± 0.66 | 25.9 ± 0.96 | > 100 | 32.5 ± 2.01 | 44.6 ± 0.93 | no significant difference | no significant effect |  |  |  |  |  |  |
| CC(=O)Nc1ccc(O)cc1 [APAP, Acetaminophen] |  |  |  |  |  | no significant difference | significantly downregulated | > 100 | > 100 | > 100 | > 100 | 73.3 ± 0.88 | approximately 1.2 fold |
